The list is not random: actives were taken first. Their share in the collection is about 2.9%.
CHO parental Ca = counter-screen for OX1R antagonists: effect in parental CHO cells; parental CHO-K1, ATP-induced calcium, Fluo-8 fluorescence; inhibition, % at 5.6 µM; 330,000 compounds, 0.63% hits;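 active = inhibition above that plate's mean sample inhibition plus 3 SD, cut at about 26% in these data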
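Measured by: calcium-sensitive Fluo-8 fluorescence / Test system: CHO parental line / Controls: ATP-challenged DMSO wells low, unchallenged DMSO wells high / Measure: % inhibition / Compound: single nominal dose of 5.6 µM per compound / Replicates: single well per compound, no replicates / Reagent: ATP as calcium-mobilizing challenge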
OX1R antag-1 = human HCRTR1 antagonism; CHO/OX1R cells, Fluo-8 calcium fluorescence, orexin A; O43613; inhibition, % at 5 µM; 330,000 compounds, 0.43% hits;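 active = inhibition above its plate's threshold, mean inhibition of all tested compounds on the plate plus 3 SD, cut at about 37% in these data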
Target sequence (O43613 whole entry, looked up): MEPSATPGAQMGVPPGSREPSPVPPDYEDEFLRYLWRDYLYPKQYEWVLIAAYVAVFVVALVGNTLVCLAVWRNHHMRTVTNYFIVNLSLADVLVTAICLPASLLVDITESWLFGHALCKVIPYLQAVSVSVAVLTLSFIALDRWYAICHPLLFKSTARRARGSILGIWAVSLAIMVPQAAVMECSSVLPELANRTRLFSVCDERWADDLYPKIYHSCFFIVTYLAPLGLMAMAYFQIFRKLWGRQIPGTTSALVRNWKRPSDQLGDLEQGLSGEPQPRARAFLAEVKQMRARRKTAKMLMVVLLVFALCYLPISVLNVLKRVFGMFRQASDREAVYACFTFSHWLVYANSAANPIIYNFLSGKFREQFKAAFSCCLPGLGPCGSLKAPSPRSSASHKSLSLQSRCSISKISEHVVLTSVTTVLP
CHO-K1 Ca antag = M1 antagonist counterscreen hit in parental CHO-K1 cells; ATP-induced calcium, Fluo-8 fluorescence; inhibition, % at 3 µM; 360,000 compounds, 0.6% hits; AID 602250;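 active = inhibition above a per-plate cutoff, the plate's mean sample inhibition plus 3 SD, cut at about 24% in these data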
M1 ag parental = nonselective activator or artifact in parental CHO-K1 cells | Fluo-8 calcium fluorescence; scaled to maximal ATP response, vehicle zero | activation, % at 3 µM | 360,000 compounds, 0.48% hits | AID 602248; in the data active = activation above about 15%;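 also: untransfected CHO-K1 host cells lacking M1 receptor as counterscreen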
OX1R antag-2 = antagonists of human orexin 1 receptor (OX1R); O43613; OX1R-expressing cells, FRET antagonist read-out; inhibition, % at 6.6 µM; 330,000 compounds, 1.8% hits; in the data active = inhibition mostly above about 38%, no sharp cut-off; inactive = mostly below about 40%
CHO-K1 Ca PAM = M1 PAM counterscreen hit in parental CHO-K1 cells. ATP EC20, Fluo-8 calcium fluorescence; 0% at ATP EC20, 100% at ATP max. activation, % at 3 µM. 360,000 compounds, 0.02% hits. AID 602247;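 active = activation above the run cutoff, the mean activation of all test compounds plus 3 SD, cut at about 40% in these data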;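 also: peak over basal fluorescence ratio in a 140 s read after ATP addition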
Large screens that a line does not name were inactive.

O=C(c1ccc(F)cc1)C1CCN(Cc2ccccc2)CC1	M1 ag parental 16 (no result: CHO parental Ca, OX1R antag-1, OX1R antag-2)
O=C(CNc1ccccc1F)Nc1cccc2ccccc12	none
Cc1ccccc1C(=O)N1CCN(c2ccc(NC(=S)NC(=O)c3ccco3)cc2)CC1	M1 ag parental 15.1
CC1(C(=O)NC2CCCCC2)CCC(=O)N1CCOc1ccccc1 (stereo unspecified)	none (no result: CHO parental Ca, OX1R antag-1, OX1R antag-2)
NC(=O)[C@@H]1CCCNc2c(I)cc([N+](=O)[O-])cc2C(=O)N[C@@H](CCC(=O)O)C(=O)N[C@@H](CO)C(=O)N1	OX1R antag-2 67.5
COc1ccc(N(CC(=O)Nc2cccc(N(C)S(C)(=O)=O)c2)S(=O)(=O)c2ccc(F)cc2)cc1	none
CCOc1ccc(S(=O)(=O)N2CCCCC2)cc1NC(=O)c1ccccc1	none (no result: CHO parental Ca, OX1R antag-1, OX1R antag-2)
CCCCCCCCn1c2c(c(=N)c3ccccc31)CCC2	CHO-K1 Ca antag 31 (no result: CHO parental Ca, OX1R antag-1, OX1R antag-2)
O=[N+]([O-])c1ccccc1N/N=C\c1ccccc1Cl	none
CC(NS(=O)(=O)c1ccccc1)C1CC2CCC1C2 (stereo unspecified)	none
Cc1ccc(CC(=O)Nc2cccc([N+](=O)[O-])c2)cc1	M1 ag parental 17.8
COc1ccc(S(=O)(=O)N2CCN(C)CC2c2ccccc2)cc1OC (stereo unspecified)	none (no result: CHO parental Ca, OX1R antag-1, OX1R antag-2)
CCOc1ccc(-c2nc(CSCC(=O)NC3CCCc4ccccc43)c(C)o2)cc1 (stereo unspecified)	none
CCOc1cc(/C=N/NC(=O)CCn2nnc3ccccc32)ccc1O	OX1R antag-2 45.6
O=C(Nc1ccccn1)c1ccc([N+](=O)[O-])cc1Cl	OX1R antag-2 55.7
COC(=O)c1ccc(/C=C(\C#N)c2nc3ccccc3s2)cc1	CHO parental Ca 49.1, OX1R antag-1 56.4
O=C(NC1CCCCC1)c1ccc([N+](=O)[O-])o1	OX1R antag-2 39.0
O=C(CCN1CCC(c2ccc(Cl)s2)=N1)c1ccc(Cl)s1	none
CC(=O)Nc1ccc(S(=O)(=O)NCC(=O)OCC(=O)NCc2ccco2)cc1	CHO-K1 Ca antag 28
COC(=O)C1(C(=O)OC)C2C(=O)C3C(C21)C3(C(=O)OC(C)(C)C)C(=O)OC(C)(C)C (stereo unspecified)	none (no result: CHO parental Ca, OX1R antag-1, OX1R antag-2)
COc1ccc(NC(=S)NNS(=O)(=O)c2ccc3ccccc3c2)c(OC)c1	none
Cc1cc2c(cc1C)NC(CC(=O)NCc1ccccc1)C(=O)N2 (stereo unspecified)	OX1R antag-2 35.5
COc1cccc(C(=O)NNS(=O)(=O)c2ccccc2)c1	none (no result: CHO parental Ca, OX1R antag-1, OX1R antag-2)
Cc1cc2nc(SCCOC(=O)Nc3ccccc3)nc(C)c2cc1C	OX1R antag-2 72
COc1ccc(S(=O)(=O)N2CCOC23CCN(S(=O)(=O)c2ccc(C)cc2)CC3)cc1	none
CC(C)c1nc2c(c(=O)c3ccccc3n2C)c(=O)n1CCc1ccccc1	M1 ag parental 21
O=S(=O)(c1cccc(Br)c1)N1CCN(c2ccnc3cc(Cl)ccc23)CC1	CHO parental Ca 35
O=C(COC(=O)c1cccc(C(F)(F)F)c1)NCc1ccccc1	CHO parental Ca 49.2
CC1(C)C[C@H]2C3=CCC4[C@@]5(C)CC[C@H](O[C@@H]6O[C@H](C(=O)O)[C@@H](O)[C@H](O)[C@H]6O)[C@@](C)(CO)C5CC[C@@]4(C)[C@]3(C)C[C@H](O)[C@@]2(CO)[C@@H](O)[C@@H]1O (stereo partly specified)	none
Cc1ccc(NS(=O)(=O)c2ccc(-n3cccn3)cc2)c(Br)c1	none (no result: CHO parental Ca, OX1R antag-1, OX1R antag-2)
COCC(=O)Nc1ccc2c(c1)[C@@H]1C[C@H](CC(=O)OC)O[C@@H](CO)[C@@H]1O2	CHO-K1 Ca antag 24 (no result: CHO parental Ca, OX1R antag-1, OX1R antag-2)
CCN1C(=O)/C(=C2\C=Cc3ccccc3N2CC)SC1=S	none
CN(CCO)c1cc(N2CCCCC2)c2nonc2c1[N+](=O)[O-]	none
CC(CCc1ccccc1)NC(=O)Cc1ccc([N+](=O)[O-])cc1 (stereo unspecified)	none
Cc1cccc(C(=O)Nc2ccc(N3CCN(C(=O)c4ccco4)CC3)cc2)c1	none
Cc1ccc([C@H]2C[C@H](n3cc(COC(=O)c4ccccc4)nn3)[C@@H](O)CN2C(=O)C2CCCCC2)cc1	none (no result: CHO parental Ca, OX1R antag-1, OX1R antag-2)
CSc1ccccc1NC(=O)CN(C)C(=O)COc1cccc2cccnc12	OX1R antag-2 32.1
O=C(NCc1ccc(Cl)cc1)c1ccccc1CCc1ccccc1	none
CC(NC(=O)c1cc(COc2ccc3ncccc3c2)on1)c1ccc(F)cc1 (stereo unspecified)	CHO parental Ca 51, OX1R antag-1 43
O=C1Nc2ccc3sc4ccccc4c3c2C1=O	OX1R antag-2 64.9
O=C1C2C3C=CC(C3)C2C(=O)N1c1ccccc1OS(=O)(=O)c1ccccc1 (stereo unspecified)	OX1R antag-2 71
NC(=O)c1cc(-c2ccccc2)sc1NC(=O)CN1CCCCC1	CHO-K1 Ca antag 25
COc1ccccc1-c1ccc(SCc2cccc(C)c2)nn1	CHO parental Ca 48
CCN(CC)S(=O)(=O)c1ccc(Cl)c(NC(=S)NC(=O)C2CCCC2)c1	CHO parental Ca 44.5, OX1R antag-1 67.2
CC(C)CCN1C(=O)c2cccc3c(N)ccc(c23)C1=O	CHO parental Ca 85, OX1R antag-1 91, CHO-K1 Ca antag 67, M1 ag parental 152
CC(=O)N1CCN(C(=O)CSc2ncnc3sc(C)c(C)c23)CC1	none
Cc1ccc(Cn2nnc3c(=O)[nH]c(C4CCN(S(=O)(=O)c5ccccc5F)CC4)nc32)cc1	none
CC(C)Nc1ncnc2ccc(Br)cc12	CHO parental Ca 28.9
O=C(NCc1ccco1)c1ccc(Cn2cc([N+](=O)[O-])cn2)o1	none
Cn1c(C(=O)N2CCN(c3nc4ccccc4s3)CC2)cc2sccc21	none
COCCCNC(=O)c1cc2c(=O)n3cc(C)ccc3nc2nc1NCC1CCCO1 (stereo unspecified)	OX1R antag-2 105 (no result: CHO-K1 Ca antag, M1 ag parental, CHO-K1 Ca PAM)
CC1CCN(C(=O)CSc2nnc3ccc(-c4cccnc4)nn23)CC1	OX1R antag-2 34.8
O=C1c2cccc3cccc(c23)C(=O)N1Cc1cccnc1	none
Cc1cccc(N(CC(=O)NC(C)(C)C)C(=O)CNC(=O)c2cccs2)c1C	none
CC(C)(C)Cc1nnc(NC(=O)CCC2CCCCC2)s1	none
COc1ccc(OC)c(N=c2oc3cc(O)ccc3cc2C(N)=O)c1	none
CSc1ccccc1OCc1cc(C(=O)N2CCc3c(Cl)cccc3C2)no1	CHO parental Ca 58.2, OX1R antag-1 62.3
O=C(O)c1cccc(N2C(=O)c3cccc4c(Cl)ccc(c34)C2=O)c1	none
CCN(CC)c1ccc(NC(=O)c2cc3c(OC)cccc3[nH]2)cc1	OX1R antag-2 40
CN(C)c1ccc(-c2csc(C(O)c3ccc(F)c(F)c3)n2)cc1 (stereo unspecified)	CHO-K1 Ca antag 23.8, M1 ag parental 34.8 (no result: CHO parental Ca, OX1R antag-1, OX1R antag-2)
CC(=O)N1c2ccc(S(=O)(=O)N3CCCC(C(=O)NC4CCCC(C)C4C)C3)cc2CC1C (stereo unspecified)	none
COc1ccccc1/C=C/C(=O)NCc1cccnc1	none
Cc1[nH]c2ccccc2c1/C=N/NC(=O)c1cccc([N+](=O)[O-])c1	none

Screens: PubChem, The Scripps Research Institute Molecular Screening Center
